Experiments:
[1] = Prodrug activation in C57Bl/6 mouse brain assessed as sobetirome level at 1.5 umol/kg, ip after 1 hr by LC-MS/MS analysis; assay type: organism-based; conditions: in vivo
How it was run: (§1)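 Single i.p. dose of 1.5 μmol/kg in 50% DMSO/saline to male C57Bl/6 mice (8–10 wk), n = 3. Agents were given as amide-rearranged isomers where rearrangement occurs. Whole brain and blood were taken at 1 h. Sobetirome was measured by LC-MS/MS with d6-sobetirome internal standard, and the brain/serum ratio was calculated. Values are mean with SEM.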

[2] = Ratio of drug level in C57Bl/6 mouse brain to serum assessed as sobetirome level at 1.5 umol/kg, ip after 1 hr by LC-MS/MS analysis; assay type: ADME, organism-based; how it was run: as §1
[3] = Elimination half life in C57Bl/6 mouse at 3.05 umol/kg, iv by LC-MS/MS analysis; assay type: ADME, organism-based; conditions: in vivo, read-out: beta t1/2 (converted)
How it was run: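 C57Bl/6 mice, n = 3 per cohort, dosed i.v. by tail vein at 3.05 μmol/kg or by oral gavage at 30.5 μmol/kg in 50% DMSO/saline. Serial serum samples were taken (i.v.: 5 min–8 h; p.o.: 10 min–8 h). Prodrug and sobetirome were quantified by LC-MS/MS. %F = (AUCp.o./AUCi.v.)·(dosei.v./dosep.o.)·100. t½ came from the log-concentration slope of the last five i.v. time points.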

[4] = Ratio of AUC (0 to t) in C57Bl/6 mouse brain to serum at 1.5 umol/kg, ip by LC-MS/MS analysis; assay type: ADME, organism-based; conditions: read-out: Ratio AUC
How it was run: (§2)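 Male C57Bl/6 mice (8–10 wk) given a single i.p. dose of 1.5 μmol/kg in 50% DMSO/saline. Three mice per time point were killed at 0.25, 0.5, 1, 2, 4 and 8 h. Brain, liver, heart and kidney were homogenized with d6-sobetirome internal standard and acetonitrile-extracted, as was serum. Sobetirome was quantified by negative-ESI LC-MS/MS on C18. AUC0→t was computed over 8 h.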

[5] = AUC (0 to t) in C57Bl/6 mouse liver assessed as sobetirome level at 1.5 umol/kg, ip by LC-MS/MS analysis; assay type: ADME, organism-based; conditions: in vivo; how it was run: as §2
[6] = system: Mus musculus; test: Upregulation of Hr expression levels in ip dosed mouse brain for 7 days measured after 2 hrs post last dose by […] green dye-based qPCR analysis; assay type: functional
How it was run: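 Mice, n = 3 per dose, received six i.p. doses in 1:1 saline/DMSO. Brains were collected 2 h post-injection. RNA was extracted with Trizol and a column kit with DNase treatment, and cDNA was diluted two-fold. Hairless was measured by qPCR, normalized to GAPDH, by comparative CT. ED50 ± SEM came from a sigmoidal dose–response fit. Run in triplicate.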

[7] = AUC (0 to t) in C57Bl/6 mouse brain assessed as sobetirome level at 1.5 umol/kg, ip by LC-MS/MS analysis; assay type: ADME, organism-based; conditions: in vivo; how it was run: as §2
[8] = AUC (0 to t) in C57Bl/6 mouse heart assessed as sobetirome level at 1.5 umol/kg, ip by LC-MS/MS analysis; assay type: ADME, organism-based; conditions: in vivo; how it was run: as §2
[9] = system: Mus musculus; test: Total oral bioavailability in C57Bl/6 mouse assessed as sobetirome level at 30.5 umol/kg administered via oral gavage by LC-MS/MS analysis; conditions: in vivo
[10] = system: Mus musculus; test: Oral bioavailability in C57Bl/6 mouse at 30.5 umol/kg administered via oral gavage by LC-MS/MS analysis; conditions: in vivo
[11] = AUC (0 to t) in C57Bl/6 mouse kidney assessed as sobetirome level at 1.5 umol/kg, ip by LC-MS/MS analysis; assay type: ADME, organism-based; conditions: in vivo; how it was run: as §2
[12] = AUC (0 to t) in C57Bl/6 mouse serum assessed as sobetirome level at 1.5 umol/kg, ip by LC-MS/MS analysis; assay type: ADME, organism-based; conditions: in vivo; how it was run: as §2
[13] = AUC (0 to t) in C57Bl/6 mouse liver at 1.5 umol/kg, ip by LC-MS/MS analysis; assay type: ADME, organism-based; conditions: in vivo; how it was run: as §2
[14] = AUC (0 to t) in C57Bl/6 mouse heart at 1.5 umol/kg, ip by LC-MS/MS analysis; assay type: ADME, organism-based; conditions: in vivo; how it was run: as §2
[15] = AUC (0 to t) in C57Bl/6 mouse kidney at 1.5 umol/kg, ip by LC-MS/MS analysis; assay type: ADME, organism-based; conditions: in vivo; how it was run: as §2
[16] = Ratio of drug level in C57Bl/6 mouse brain to serum at 1.5 umol/kg, ip after 1 hr by LC-MS/MS analysis; assay type: ADME, organism-based
How it was run: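 Male C57Bl/6 mice, 8–10 weeks old, given one i.p. dose of 1.5 μmol/kg in 50% DMSO/saline. Whole brain and blood taken 1 h later; serum obtained from blood clotted on ice ≥30 min and spun at 7,500 × g for 15 min. d6-sobetirome internal standard added, acetonitrile extraction, sobetirome quantified by negative-ESI LC-MS/MS. Mean of n = 3 mice, SEM.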

[17] = AUC (0 to t) in C57Bl/6 mouse serum at 1.5 umol/kg, ip by LC-MS/MS analysis; assay type: ADME, organism-based; conditions: in vivo; how it was run: as §2
[18] = AUC (0 to t) in C57Bl/6 mouse brain at 1.5 umol/kg, ip by LC-MS/MS analysis; assay type: ADME, organism-based; conditions: in vivo; how it was run: as §2
[19] = Drug uptake in C57Bl/6 mouse brain at 1.5 umol/kg, ip after 1 hr by LC-MS/MS analysis; assay type: ADME, organism-based; conditions: read-out: Drug uptake; how it was run: as §1

Activity [1]	Ratio [2]	SMILES	other results
3.38 ng/g	0.045	Cc1cc(OCC(=O)OC(CN)C(C)C)cc(C)c1Cc1ccc(O)c(C(C)C)c1 (configuration not stated)	
5.23 ng/g	0.2	Cc1cc(OCC(=O)OC(CN)C(F)(F)F)cc(C)c1Cc1ccc(O)c(C(C)C)c1 (configuration not stated)	
6.33 ng/g	0.21	CNCCOC(=O)COc1cc(C)c(Cc2ccc(O)c(C(C)C)c2)c(C)c1	
5.12 ng/g	0.23	CNCC(C)OC(=O)COc1cc(C)c(Cc2ccc(O)c(C(C)C)c2)c(C)c1 (configuration not stated)	
8.26 ng/g	0.47	Cc1cc(OCC(=O)O[C@@H](C)CN)cc(C)c1Cc1ccc(O)c(C(C)C)c1	half-life [3]: 6.96 h; Kp [4]: 0.13; AUCt [5]: 1017 ng·h/g; Activity [6]: Dose-dependent effect; ED50 [6]: 1 µmol/kg; AUCt [7]: 17.2 ng·h/g; AUCt [8]: 57.2 ng·h/g; F [9]: 56%; F [10]: 36%; AUCt [11]: 283.8 ng·h/g; AUCt [12]: 136.5 ng·h/g
4.92 ng/g	0.066	Cc1cc(OCC(=O)OCCN)cc(C)c1Cc1ccc(O)c(C(C)C)c1	
4.26 ng/g	0.41	CCC(CN)OC(=O)COc1cc(C)c(Cc2ccc(O)c(C(C)C)c2)c(C)c1 (configuration not stated)	
1.79 ng/g	0.024	CNCC(OC(=O)COc1cc(C)c(Cc2ccc(O)c(C(C)C)c2)c(C)c1)C(C)C (configuration not stated)	
		Cc1cc(OCC(=O)NC[C@H](C)O)cc(C)c1Cc1ccc(O)c(C(C)C)c1	Drug metabolism [1]: Metabolite_Detected
8.12 ng/g	0.19	Cc1cc(OCC(=O)O[C@H](C)CN)cc(C)c1Cc1ccc(O)c(C(C)C)c1	
5.14 ng/g	0.13	Cc1cc(OCC(=O)OC2(C(F)(F)F)CNC2)cc(C)c1Cc1ccc(O)c(C(C)C)c1	
0.48 ng/g	0.23	Cc1cc(OCC(=O)OC(C)CNC(C)C)cc(C)c1Cc1ccc(O)c(C(C)C)c1 (configuration not stated)	
0.4 ng/g	1.22	Cc1cc(OCC(=O)OC(C)(C)CN)cc(C)c1Cc1ccc(O)c(C(C)C)c1	
5.92 ng/g	0.21	Cc1cc(OCC(=O)OC(C)CN)cc(C)c1Cc1ccc(O)c(C(C)C)c1 (configuration not stated)	
4.46 ng/g	0.33	Cc1cc(OCC(=O)OC(C)CCN)cc(C)c1Cc1ccc(O)c(C(C)C)c1 (configuration not stated)	
		Cc1cc(OCC(=O)O)cc(C)c1Cc1ccc(O)c(C(C)C)c1 [SOBETIROME]	half-life [3]: 7.12 h; AUCt [13]: 2235 ng·h/g; Kp [4]: 0.02; Activity [6]: Dose-dependent effect; ED50 [6]: 1.8 µmol/kg; AUCt [14]: 180.3 ng·h/g; AUCt [15]: 686.8 ng·h/g; Kp at 1 h [16]: 0.037; AUCt [17]: 472.6 ng·h/g; AUCt [18]: 9.9 ng·h/g; concentration at 1 h [19]: 2.32 ng/g; F [10]: 92%

Reference: ChEMBL document CHEMBL4177554, “Ester-to-amide rearrangement of ethanolamine-derived prodrugs of sobetirome with increased blood-brain barrier penetration” (Bioorg Med Chem, 2017)
